# Screening data (PubChem BioAssay)
# This is a sample that favours compounds with a hit; in the whole collection about 2.8% have one here.
# RBBP9 inhibitor: human RBBP9 inhibitors, primary screen, biochemical, fluorescence polarization, FP-Rh probe, HTS. Serine hydrolase RBBP9 (Homo sapiens), O75884. recombinant RBBP9. inhibition, % at 7.94 µM. actives 0.2% (n = 220,000). AID 1515, 2009;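 active = inhibition above the campaign mean of all tested compounds plus 3 SD, cut at about 14% in these data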;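 also: plate controls were DMSO wells with RBBP9 for no effect and wells lacking RBBP9 protein for full effect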
#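 Controls: DMSO-treated enzyme wells and wells lacking RBBP9 | Material: RBBP9 protein | Technique: Fluorescence polarization | Replication: Single well per compound, no replicates | Buffer or medium: Tris-NaCl-Pluronic buffer, pH 8.0 | Timing: 30 min compound preincubation, 45 min probe labeling, 25 °C | Read-out basis: Percent inhibition from mP, scaled between DMSO and no-protein wells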
# eIF4E-4G inh: eIF4E–eIF4G protein interaction inhibitors, primary screen, biochemical, uHTS, TR-FRET, eIF4GI fragment. TR-FRET eIF4E-eIF4GI(517-606) binding, 2 h. Eukaryotic translation initiation factor 4E (Mus musculus) + Eukaryotic translation …. actives 0.37% (n = 220,000). inhibition, % at 21.7 µM;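 also: 0% = full FRET control wells and 100% = background wells lacking eIF4GI fragment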
# Wee1 stabilizer: Wee1 degradation inhibitors, primary screen, cell-based, HeLa, Wee1K328M-luciferase, luminescence; Wee1-like protein kinase (Homo sapiens), P30291; HeLa Luc-Wee1K328M stability; 100% = proteasome inhibitor MG132 effect; reporter increase, % at 5 µM; actives 1.2% (n = 220,000);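 active = activation above the mean of all tested compounds plus 3 SD, set per screening run, cut at about 8.8% in these data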;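 also: cells exposed to compound for 20 h before luminescence read; 0% = DMSO alone and 100% = MG132 at 30 µM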
# Target sequence (P30291 whole entry K328M): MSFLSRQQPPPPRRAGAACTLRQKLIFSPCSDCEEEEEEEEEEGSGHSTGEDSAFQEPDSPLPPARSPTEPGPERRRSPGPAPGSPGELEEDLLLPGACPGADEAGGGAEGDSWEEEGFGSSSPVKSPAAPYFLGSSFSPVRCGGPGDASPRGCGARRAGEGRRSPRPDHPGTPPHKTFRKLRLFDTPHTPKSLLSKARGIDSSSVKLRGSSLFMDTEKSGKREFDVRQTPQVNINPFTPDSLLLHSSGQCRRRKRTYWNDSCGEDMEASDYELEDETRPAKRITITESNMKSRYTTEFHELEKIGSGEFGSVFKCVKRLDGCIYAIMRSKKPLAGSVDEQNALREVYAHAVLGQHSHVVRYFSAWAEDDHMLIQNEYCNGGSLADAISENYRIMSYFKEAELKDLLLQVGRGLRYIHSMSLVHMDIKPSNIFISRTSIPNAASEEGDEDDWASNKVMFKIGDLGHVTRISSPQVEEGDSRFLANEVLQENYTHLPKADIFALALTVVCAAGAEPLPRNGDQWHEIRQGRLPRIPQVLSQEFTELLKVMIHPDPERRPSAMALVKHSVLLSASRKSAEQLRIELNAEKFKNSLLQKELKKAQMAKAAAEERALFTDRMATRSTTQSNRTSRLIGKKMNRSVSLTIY
# NCF1 inh: p47phox/p22phox peptide binding inhibitors, primary screen, biochemical, uHTS, NADPH oxidase regulatory subunit; inhibition, % at 24.7 µM; Neutrophil cytosol factor 1 (Homo sapiens), P14598; fluorescence polarization, 2 h; actives 0.53% (n = 220,000);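 also: 0% = p47phox with labelled peptide and 100% = labelled peptide alone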
# 14-3-3 Bad PPI: inhibitors of 14-3-3 zeta/Bad binding, primary screen, biochemical, TR-FRET, bovine 14-3-3 zeta | 14-3-3 protein zeta/delta (Bos taurus), P63103 | TR-FRET 14-3-3zeta/Dy647-pBad peptide displacement, 1 h | inhibition, % at 21.7 µM | actives 0.71% (n = 220,000);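 active = inhibition above about 70%, limit read from the data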;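 also: 0% = full 14-3-3 plus peptide FRET controls and 100% = background without 14-3-3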
# * hit, by the source's call; . = no result given; + = active, no number; [ ] = another dose, or the depositor's remark.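 The calls were made as follows, unless noted: active = inhibition above about 30% (limit read from the data); inactive = the rest.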
SMILES,RBBP9 inhibitor,eIF4E-4G inh,Wee1 stabilizer,NCF1 inh,14-3-3 Bad PPI
COCCNC(=O)c1onc(CSc2cc(C)ccc2C)c1C(=O)O,5,0,-3,-5,78*
CCn1c(SC(C)C(=O)NC2CCCc3ccccc32)nnc1-c1cccs1 (stereo unspecified),-3,0,1,-13,-10
COc1cc2c(cc1NC(=S)NC(=O)/C=C/c1ccc(OC)c(OC)c1)oc1ccccc12,4,17,0,37*,81*[fluorescence artefact?]
O=c1cnn([C@@H]2O[C@H](CO)[C@@H](O)[C@H]2O)c(=O)[nH]1,-5,94*,2,-6,-5
Cc1ccc(-c2nn(CC(=O)NCc3cc(-c4nn(C)c(=O)c5ccccc45)ccc3C)c(=O)c3ccccc23)cc1,1,26,3,59*,72*
Cn1cc([N+](=O)[O-])c(C(=O)Nc2cc(Oc3cccnc3)cc([N+](=O)[O-])c2)n1,-6,2,-2,-15,74*
CC(=O)Nc1ccc(S(=O)(=O)NC(C)C(=O)NCCc2ccc(F)cc2)cc1 (stereo unspecified),-2,5,0,-11,-3
CC1CCCN1CC#CC(O)(c1ccccc1)c1ccccc1 (stereo unspecified),-1,-2,7,-4,-1
CCOC(=O)CN=C/C(C(C)=O)=C(/C)O,2,10,0,-3,-2
O=C(O)c1cc(S(=O)(=O)N2CCOCC2)ccc1N1CCOCC1,0,6,-2,-2,-8
CCOc1ccc(C(=O)N(CN2CCCC2=O)c2ccccc2)cc1,-9,-1,13*,0,6
Cc1ccc(-n2c(CSc3nc(C)cc(C)n3)nnc2SCC(=O)Nc2nccs2)cc1,-5,0,-1,36*,-3
CC1CCN(c2ccccc2NC(=O)c2ccc(F)cc2)CC1,-4,8,9.5*,-10,0
CC(C)CCN1CCN(CCCn2cccn2)CC1CCO (stereo unspecified),-2,2,2,6,4
CNC(=S)Nc1cc(OC)c(NC(=O)c2ccco2)cc1OC,0,2,9.9*,0,-3
O=C(O)CCCN1C(=O)/C(=C\c2ccc(-c3nc4ccccc4s3)o2)SC1=S,6,15,-2,-240,81*
CCOC(=O)c1ccc(N2CCOCC2)c(NC(=O)c2c(-c3ccccc3)noc2C)c1,-7,5,10*,-11,0
O=C(COC(=O)Cc1n[nH]c(=O)c2ccccc12)Nc1ccc(Cl)cc1F,5,3,8.9*,-4,-7
OCCC1CN(Cc2cc3c(cc2Cl)OCO3)CCN1Cc1ccccc1 (stereo unspecified),-1,-1,-1,9,-12
COc1ccc(NC(=O)Cn2nc(Cc3cccnc3)c3ccccc3c2=O)c(OC)c1,1,1,-3,-9,6
COc1cccc(-n2c(SCC(=O)NCc3cccs3)nc3ccccc3c2=O)c1,-6,1,3,-6,4
O=C(Cn1cncn1)NCc1cc(F)ccc1F,-9,1,-2,5,-7
CC1CCN(Cc2nnnn2-c2ccc(Cl)cc2)CC1,0,5,-1,-12,2
C#CCOCCOCCOCCNc1nc(N2CCN(C(=O)Cn3cc(CC(C)O)nn3)CC2)nc(N2CCN(C(=O)[C@H](C)n3cc(CCCN=C(N)N)nn3)CC2)n1 (stereo partly specified),-5,-1,-1,-3,84*
COc1cc(NC(=O)CSc2nc3c(C)ccc(C)c3cc2C)c(C(=O)O)cc1OC,-10,4,-2,-6,7
SMILES,RBBP9 inhibitor,eIF4E-4G inh,Wee1 stabilizer,NCF1 inh,14-3-3 Bad PPI
CN1CCN(CCC(=O)Nc2ccccc2Cl)CC1,-6,-2,0,1,-2
CCCCCOCC1CC(C/C(C)=N/Nc2nc(-c3ccccc3)cs2)C(=O)O1 (stereo unspecified),-2,8,0,0,81*
COc1ccc(/C=C/C(=O)OCC(=O)c2ccc3c(c2)NC(=O)CO3)cc1,1,3,1,-15,11
COC(=O)Sc1nnc(-c2ccc(Br)cc2)o1,-8,70*,-1,-18,67
Cc1ccc(C2=NN=C(NC(=O)CSc3nncn3C)SC2)cc1,7,0,0,0,-8
COc1ccc(C(=O)NCc2ccc(S(N)(=O)=O)cc2)cc1[N+](=O)[O-],-2,1,2,1,-1
CCOC(=O)C1CCN(C(=O)C(CC)c2ccccc2)CC1 (stereo unspecified),-2,-1,-2,7,-1
Cc1cc(NC(=O)c2c(-c3c(Cl)cccc3Cl)noc2C)n(C)n1,-1,2,0,-81,-6
CCOC(=O)CSc1ccc2nnc(CCNS(=O)(=O)c3ccccc3)n2n1,4,0,2,.,83*
CCc1nnc(NCC(=O)N2CCc3ccccc32)s1,-11,.,-1,+,.
O=S(=O)(Nc1ccc(N2CCCCC2)cc1)c1ccc(F)c(F)c1,1,7,-2,0,-11
O=S(=O)(c1ccc(F)c(F)c1F)N1CCN(C(=S)Nc2ccccc2)CC1,-1,5,3,6,-27
Cc1cccc(N(Cc2cc3ccccc3[nH]c2=O)S(=O)(=O)c2ccccc2)c1,-2,5,-2,-16,6
COc1ccc(C=O)c(OC)c1,-3,3,0,3,1
COC(=O)c1sccc1NC(=O)CSCCc1ccncc1,2,-5,-2,-9,-13
CCOC(=O)N1CCN(C(=O)CSCC(=O)Nc2nc(-c3ccc(OC)cc3)cs2)CC1,10,1,-1,-6,0
CC(OCC(O)CN(C)CCOc1ccccc1)c1ccc(Cl)cc1 (stereo unspecified),-1,3,4,-2,74*
O=C(c1ccc(C(F)(F)F)cc1)C1CCCN(C(=O)CN2C(=O)CSC2=O)C1 (stereo unspecified),-4,2,9.8*,-3,-2
CN(Cc1ccccc1)CC(O)COc1ccc(CNCCc2ccncc2)cc1 (stereo unspecified),0,-4,-2,-2,86*
CC1CCC(NC(=O)CN(C)S(=O)(=O)c2cccc3cccnc23)CC1 (stereo unspecified),-3,-4,0,0,3
O=c1c2ccccc2nc(CSc2nnnn2-c2ccccc2)n1-c1ccccc1Cl,4,10,0,40*,42
